Experimental data: ChEMBL document CHEMBL1126019, “Synthesis, stability, and biological evaluation of water-soluble prodrugs of a new echinocandin lipopeptide. Discovery of a potential clinical agent for the treatment of systemic candidiasis and Pneumocystis carinii pneumonia (PCP)” (J Med Chem, 1992)
Numbered stars: 1 amine (or outer) side, 2 acyl side, 3 side chain; on linkers, the order of the positions; unused ones are H or OH. Bridge positions count the residues as written; N and C are the ends. Square brackets hold non-standard residues; d marks the D form. Peptide text beside a SMILES is read from it. * marks the point of attachment. Orn(4R-OH,5R-OH) = O=C([C@H](C[C@@H](O)[C@@H](O)N[*:3])N[*:1])[*:2]; hTyr(3S-OH,4S-OH) = N[C@H](C(=O)O)[C@H](O)[C@@H](O)c1ccc(O)cc1; Pro(3S-OH,4S-Me) = C[C@H]1CN[C@H](C(=O)O)[C@H]1O; Benzoyl(4-octyloxy) = CCCCCCCCOc1ccc(C(=O)*)cc1; Hyp = O=C(O)[C@@H]1C[C@@H](O)CN1

Legend:
Homo sapiens = organism: Homo sapiens; test: Hemolytic potential was determined as the minimum lytic concentration against human red blood cells; assay type: functional, cell-based
In short: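 Compounds were serially diluted in water containing 10% DMSO and added to whole human blood, then incubated 2 h at 37 °C. Red cell lysis was scored visually, and the lowest lytic concentration was recorded.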

Fungi [1] = test: (§1) Minimum fungicidal concentration against Candida parapsilosis MY 1010; assay type: functional, organism-based
In short: (§2)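 Clinical isolates in yeast nitrogen base with 1% dextrose, inoculated with about 5×10^3 CFU per well. Drug was tested by 2-fold serial dilution from 128 to 0.06 µg/mL, with growth for 24 h at 35 °C. 1.5-µL aliquots were then spotted onto Sabouraud dextrose agar and incubated at 35 °C for 24 h. MFC was the lowest concentration giving fewer than five colonies per spot. Duplicate determinations.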

[2] = Inhibitory activity against glucan synthesis; assay type: functional
Fungi [3] = test: (§3) Minimum fungicidal concentration against Candida tropicalis MY 1012; assay type: functional, organism-based; in short: as §2
Fungi [4] = test: (§4) Minimum fungicidal concentration against Candida albicans MY 1028; assay type: functional, organism-based; in short: as §2
Fungi [5] = test: (§5) Minimum fungicidal concentration against Candida albicans MY 1055; assay type: functional, organism-based; in short: as §2
Fungi [6] = test: Minimum fungicidal concentration against Candida pseudotropicalis MY 1100; assay type: functional, organism-based
In short: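 Clinical isolates were inoculated at about 5×10^3 CFU into yeast nitrogen base with 1% dextrose, with drug in 2-fold dilutions from 128 to 0.06 µg/mL, and grown 24 h at 35 °C. Then 1.5 µL aliquots were spotted on Sabouraud dextrose agar and held 24 h at 35 °C. MFC is the lowest concentration giving fewer than five colonies per spot, from duplicate determinations.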

Mus musculus = organism: Mus musculus; test: Minimum effect dose required to reduce the number of colony forming units in per gram kidney of mice after being challenged, by tail vein injection, with 5 X l0e4 cells of Candida albicans (MY 1055); assay type: functional
In short: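 DBA/2 mice (5 per dose level) were infected intravenously and dosed ip with vehicle sham or 1.5, 3.0 or 6.0 mg/kg twice daily for 4 days. On day 7 post-infection, kidneys were cultured on SDA (35 °C, 24 h) and CFU/g counted. MED99 is the dose giving ≥99% CFU/g reduction versus vehicle sham.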

Rattus norvegicus = organism: Rattus norvegicus; test: Minimum effect dose required to reduce the number of alveolor cyst load in rat Pneumocystis carinii pneumonia assay; assay type: functional
In short: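 Immunosuppressed Sprague-Dawley rats with confirmed infection (5 per dose level) were dosed subcutaneously, 0.15 and 0.60 mg/kg twice daily for 4 days. On day 5, lungs were homogenized and cysts counted microscopically in a known amount of homogenate. MED90 is the dose giving ≥90% cyst reduction versus vehicle sham controls.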

Candida parapsilosis = test: as §1; assay type: functional, organism-based; in short: as §2
Candida tropicalis = test: as §3; assay type: functional, organism-based; in short: as §2
Candida albicans [7] = test: as §4; assay type: functional, organism-based; in short: as §2
Candida albicans [8] = test: as §5; assay type: functional, organism-based; in short: as §2

| SMILES | Concentration (Homo sapiens) [µg/mL] | IC50 [2] [µM] | Concentration (Fungi [3]) [µg/mL] | Concentration (Fungi [4]) [µg/mL] | Concentration (Fungi [5]) [µg/mL] | Concentration (Fungi [6]) [µg/mL] | MED99 (Mus musculus) [mg/kg] | MED90 (Rattus norvegicus) [mg/kg] | also measured |
| --- | --- | --- | --- | --- | --- | --- | --- | --- | --- |
| CCC(C)CC(C)CCCCCCCCC(=O)N[C@H]1C[C@@H](O)[C@@H](O)NC(=O)[C@@H]2[C@@H](O)CCN2C(=O)[C@H]([C@@H](O)CC(N)=O)NC(=O)[C@H]([C@H](O)[C@@H](O)c2ccc(OC(=O)CCN)cc2)NC(=O)[C@@H]2C[C@@H](O)CN2C(=O)[C@H]([C@H](C)O)NC1=O (some centres not stated) | 100 | 0.2 | 0.5 | 1 | 1 |  |  |  | Concentration (Fungi [1]): 16 µg/mL |
| CCC(C)CC(C)CCCCCCCCC(=O)N[C@H]1C[C@@H](O)[C@@H](O)NC(=O)[C@@H]2[C@@H](O)CCN2C(=O)[C@H]([C@@H](O)CC(N)=O)NC(=O)[C@H]([C@H](O)[C@@H](O)c2ccc(OC(=O)CN)cc2)NC(=O)[C@@H]2C[C@@H](O)CN2C(=O)[C@H]([C@H](C)O)NC1=O (some centres not stated) | 100 | 0.05 | < 0.06 | 1 | 0.5 | 2 |  |  |  |
| CCC(C)CC(C)CCCCCCCCC(=O)N[C@H]1C[C@@H](O)[C@@H](O)NC(=O)[C@@H]2[C@@H](O)CCN2C(=O)[C@H]([C@@H](O)CC(N)=O)NC(=O)[C@H]([C@H](O)[C@@H](O)c2ccc(OC(=O)NCC(=O)O)cc2)NC(=O)[C@@H]2C[C@@H](O)CN2C(=O)[C@H]([C@@H](C)O)NC1=O (some centres not stated) |  |  |  |  |  |  | > 6 | > 0.3 |  |
| CCC(C)CC(C)CCCCCCCCC(=O)N[C@H]1C[C@@H](O)[C@@H](O)NC(=O)[C@@H]2[C@@H](O)CCN2C(=O)[C@H]([C@@H](O)CC(N)=O)NC(=O)[C@H]([C@H](O)[C@@H](O)c2ccc(O)cc2)NC(=O)[C@@H]2C[C@@H](O)CN2C(=O)[C@H]([C@@H](C)O)NC1=O (some centres not stated) |  |  |  |  |  |  | 3 | 0.15 |  |
| CCC(C)CC(C)CCCCCCCCC(=O)N[C@H]1C[C@@H](O)[C@@H](O)NC(=O)[C@@H]2[C@@H](O)CCN2C(=O)[C@H]([C@@H](O)CC(N)=O)NC(=O)[C@H]([C@H](O)[C@@H](O)c2ccc(OC(=O)NCCN(C)C)cc2)NC(=O)[C@@H]2C[C@@H](O)CN2C(=O)[C@H]([C@@H](C)O)NC1=O.O=C(O)C(F)(F)F (some centres not stated) |  |  |  |  |  |  | 6 | 0.6 |  |
| CCC(C)CC(C)CCCCCCCCC(=O)N[C@H]1C[C@@H](O)[C@@H](O)NC(=O)[C@@H]2[C@@H](O)CCN2C(=O)[C@H]([C@@H](O)CC(N)=O)NC(=O)[C@H]([C@H](O)[C@@H](O)c2ccc(OC(=O)OCCN(C)C)cc2)NC(=O)[C@@H]2C[C@@H](O)CN2C(=O)[C@H]([C@H](C)O)NC1=O (some centres not stated) | 50 | 0.1 | 0.125 | 0.125 | 0.25 | 1 |  |  | Concentration (Fungi [1]): 2 µg/mL |
| CCC(C)CC(C)CCCCCCCCC(=O)N[C@H]1C[C@@H](O)[C@@H](O)NC(=O)[C@@H]2[C@@H](O)CCN2C(=O)[C@H]([C@@H](O)CC(N)=O)NC(=O)[C@H]([C@H](O)[C@@H](O)c2ccc(OC(=O)NCCC(=O)O)cc2)NC(=O)[C@@H]2C[C@@H](O)CN2C(=O)[C@H]([C@@H](C)O)NC1=O (some centres not stated) |  |  |  |  |  |  | > 6 | > 0.6 |  |
| CCC(C)CC(C)CCCCCCCCC(=O)N[C@H]1C[C@@H](O)[C@@H](O)NC(=O)[C@@H]2[C@@H](O)CCN2C(=O)[C@H]([C@@H](O)CC(N)=O)NC(=O)[C@H]([C@H](O)[C@@H](O)c2ccc(OC(=O)N(C)CC(=O)O)cc2)NC(=O)[C@@H]2C[C@@H](O)CN2C(=O)[C@H]([C@@H](C)O)NC1=O (some centres not stated) |  |  |  |  |  |  | > 6 | > 0.6 |  |
| CCC(C)CC(C)CCCCCCCCC(=O)N[C@H]1C[C@@H](O)[C@@H](O)NC(=O)[C@@H]2[C@@H](O)CCN2C(=O)[C@H]([C@@H](O)CC(N)=O)NC(=O)[C@H]([C@H](O)[C@@H](O)c2ccc(OC(=O)CCCC(=O)O)cc2)NC(=O)[C@@H]2C[C@@H](O)CN2C(=O)[C@H]([C@H](C)O)NC1=O (some centres not stated) | > 400 | 1 | 0.5 | 0.5 | 0.5 | 2 |  |  |  |
| CCC(C)CC(C)CCCCCCCCC(=O)N[C@H]1C[C@@H](O)[C@@H](O)NC(=O)[C@@H]2[C@@H](O)CCN2C(=O)[C@H]([C@@H](O)CC(N)=O)NC(=O)[C@H]([C@H](O)[C@@H](O)c2ccc(OC(=O)N(C)CC(=O)O)cc2)NC(=O)[C@@H]2C[C@@H](O)CN2C(=O)[C@H]([C@H](C)O)NC1=O (some centres not stated) | 25 | > 1 | 1 | 2 | 2 | 8 |  |  |  |
| CCC(C)CC(C)CCCCCCCCC(=O)N[C@H]1C[C@@H](O)[C@@H](O)NC(=O)[C@@H]2[C@@H](O)CCN2C(=O)[C@H]([C@@H](O)CC(N)=O)NC(=O)[C@H]([C@H](O)[C@@H](O)c2ccc(OC(=O)CN)cc2)NC(=O)[C@@H]2C[C@@H](O)CN2C(=O)[C@H]([C@@H](C)O)NC1=O.Cl (some centres not stated) |  |  |  |  |  |  | 3 | 0.6 |  |
| CCC(C)CC(C)CCCCCCCCC(=O)N[C@H]1C[C@@H](O)[C@@H](O)NC(=O)[C@@H]2[C@@H](O)CCN2C(=O)[C@H]([C@@H](O)CC(N)=O)NC(=O)[C@H]([C@H](O)[C@@H](O)c2ccc(OC(=O)OCCN(C)C)cc2)NC(=O)[C@@H]2C[C@@H](O)CN2C(=O)[C@H]([C@@H](C)O)NC1=O.O=C(O)C(F)(F)F (some centres not stated) |  |  |  |  |  |  | 6 | 0.6 |  |
| CCC(C)CC(C)CCCCCCCCC(=O)N[C@H]1C[C@@H](O)[C@@H](O)NC(=O)[C@@H]2[C@@H](O)CCN2C(=O)[C@H]([C@@H](O)CC(N)=O)NC(=O)[C@H]([C@H](O)[C@@H](O)c2ccc(O)cc2)NC(=O)[C@@H]2C[C@@H](O)CN2C(=O)[C@H]([C@H](C)O)NC1=O (some centres not stated) | > 400 | 0.07 | 0.06 | 0.125 | 0.25 | 2 |  |  | Concentration (Fungi [1]): 4 µg/mL |
| CCCCCCCCOc1ccc(C(=O)N[C@H]2C[C@@H](O)[C@@H](O)NC(=O)[C@@H]3[C@@H](O)[C@@H](C)CN3C(=O)[C@H]([C@@H](C)O)NC(=O)[C@H]([C@H](O)[C@@H](O)c3ccc(O)cc3)NC(=O)[C@@H]3C[C@@H](O)CN3C(=O)[C@H]([C@@H](C)O)NC2=O)cc1 [CILOFUNGIN] ({Benzoyl(4-octyloxy)}-[Orn(4R-OH,5R-OH)]T[Hyp][hTyr(3S-OH,4S-OH)]T[Pro(3S-OH,4S-Me)]; lactam 1-C) | > 400 | 1 |  |  |  |  | 3 | > 2.5 | Concentration (Candida parapsilosis): 16 µg/mL; Concentration (Candida tropicalis): 0.25 µg/mL; Concentration (Candida albicans [7]): 0.5 µg/mL; Concentration (Candida albicans [8]): 0.5 µg/mL |
| CCC(C)CC(C)CCCCCCCCC(=O)N[C@H]1C[C@@H](O)[C@@H](O)NC(=O)[C@@H]2[C@@H](O)CCN2C(=O)[C@H]([C@@H](O)CC(N)=O)NC(=O)[C@H]([C@H](O)[C@@H](O)c2ccc(OC(=O)CCCC(=O)O)cc2)NC(=O)[C@@H]2C[C@@H](O)CN2C(=O)[C@H]([C@@H](C)O)NC1=O (some centres not stated) |  |  |  |  |  |  | 6 | 0.6 |  |
| CCC(C)CC(C)CCCCCCCCC(=O)N[C@H]1C[C@@H](O)[C@@H](O)NC(=O)[C@@H]2[C@@H](O)CCN2C(=O)[C@H]([C@@H](O)CC(N)=O)NC(=O)[C@H]([C@H](O)[C@@H](O)c2ccc(OC(=O)NCC(=O)O)cc2)NC(=O)[C@@H]2C[C@@H](O)CN2C(=O)[C@H]([C@H](C)O)NC1=O (some centres not stated) | > 400 | > 10 | 8 | 4 | 4 | 32 |  |  |  |
| CCC(C)CC(C)CCCCCCCCC(=O)N[C@H]1C[C@@H](O)[C@@H](O)NC(=O)[C@@H]2[C@@H](O)CCN2C(=O)[C@H]([C@@H](O)CC(N)=O)NC(=O)[C@H]([C@H](O)[C@@H](O)c2ccc(OC(=O)NCCN(C)C)cc2)NC(=O)[C@@H]2C[C@@H](O)CN2C(=O)[C@H]([C@H](C)O)NC1=O (some centres not stated) | 25 | 1 | 1 | 1 | 1 | 64 |  |  |  |
| CCC(C)CC(C)CCCCCCCCC(=O)N[C@H]1C[C@@H](O)[C@@H](O)NC(=O)[C@@H]2[C@@H](O)CCN2C(=O)[C@H]([C@@H](O)CC(N)=O)NC(=O)[C@H]([C@H](O)[C@@H](O)c2ccc(OC(=O)NCCC(=O)O)cc2)NC(=O)[C@@H]2C[C@@H](O)CN2C(=O)[C@H]([C@H](C)O)NC1=O (some centres not stated) | > 400 | > 10 | 128 | 128 | 128 |  |  |  | Concentration (Fungi [1]): > 128 µg/mL |
| CCC(C)CC(C)CCCCCCCCC(=O)N[C@H]1C[C@@H](O)[C@@H](O)NC(=O)[C@@H]2[C@@H](O)CCN2C(=O)[C@H]([C@@H](O)CC(N)=O)NC(=O)[C@H]([C@H](O)[C@@H](O)c2ccc(OC(=O)CCN)cc2)NC(=O)[C@@H]2C[C@@H](O)CN2C(=O)[C@H]([C@@H](C)O)NC1=O.Cl (some centres not stated) |  |  |  |  |  |  | 6 | 0.15 |  |
